Data reported in ChEMBL document CHEMBL3232844, “Synthesis and structure activity relationships of schweinfurthin indoles” (2014).

System: SF-295
Test: Cytotoxicity against human SF295 cells
Type: functional
Conditions: read-out: GI50
Method in brief: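 Tested in a 60-cell-line human tumor panel screen; the read-out is growth inhibition, reported as GI50 for each cell line.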

| SMILES | GI50 [nM] |
| --- | --- |
| CC(C)=CCc1c(O)cc(/C=C/c2cc(O)c3c(c2)C[C@@H]2C(C)(C)[C@H](O)CC[C@@]2(C)O3)cc1O [SCHWEINFURTHIN G] | 10 |
| COc1cc(/C=C/c2cc(O)c(CC=C(C)C)c(O)c2)cc2c1O[C@]1(C)CC[C@@H](O)C(C)(C)[C@H]1C2 [SCHWEINFURTHIN F] | < 36 |
